The source of these data is ChEMBL document CHEMBL4480378, “Amide linked redox-active naphthoquinones for the treatment of mitochondrial dysfunction” (2019).

Test [1] can be described thus: Ratio of IC50 for cytotoxicity against rat RGC5 cells to IC50 for cytotoxicity against human HepG2 cells.
The subject of test [2] is HepG2. The test is described as follows: Cytoprotection against rotenone-induced mitochondrial dysfunction in human HepG2 cells assessed as acute ATP rescue at 10 uM co-treated with rotenone for 1 hr by luciferase-based assay relative to control. The format is functional. The method, boiled down: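 HepG2 cells, 15 000 per well, attached overnight; after 24 h co-incubated with quinone (10 µM) and rotenone (10 µM) for 1 hour in glucose-free growth media. ATP then measured immediately by luciferase reaction, expressed as percentage of untreated (no rotenone) control.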

Test [3] has as its system HepG2. The test is described as follows: Cytoprotection against rotenone-induced mitochondrial dysfunction in human HepG2 cells assessed as increase in cell viability by measuring ATP levels at 10 uM preincubated for 48 hrs followed by rotenone-induction and measured after 24 hrs by luciferase-based assay. The format is functional. The method, boiled down: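 5000 HepG2 cells per well preincubated with quinone (10 µM) for 2 days, then challenged with rotenone (1 µM) for 6 hours in HBSS. Post-incubated with quinone alone in HBSS for a further 24 h. Viability read as ATP content by luciferase reaction, as percentage of untreated (no rotenone) control. 3 independent experiments, n = 6 wells each; error bars SD.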

Test [4] can be described thus: Electrochemical behavior of the compound assessed as redox potential (Eox) corrected toward saturated calomel reference electrode by cyclic voltammetry.
Test [5] in a line: Electrochemical behavior of the compound assessed as redox potential (Ered) corrected toward saturated calomel reference electrode by cyclic voltammetry.
The species entered for test [6] is Rattus norvegicus. The test is described as follows: Cytoprotection against rotenone-induced mitochondrial dysfunction in rat RGC5 cells assessed as increase in cell viability by measuring ATP levels at 10 uM preincubated for 48 hrs followed by rotenone-induction and measured after 24 hrs by luciferase-based assay. The format is functional.

Calls of active or inactive are those of the source. No cut-off for these calls is given here. Some results are limits rather than exact numbers.

Consider `CC1=C(CC(C)CCCC(C)C)C(=O)c2ccccc2C1=O` (stereo unspecified), for which, in test [1], the “Ratio IC50” value stood at 2. Moreover, the Activity in test [2] is on record as 60 - 90%.

Regarding `CC1=C(CCCC(=O)NCCc2c[nH]c3ccccc23)C(=O)c2ccccc2C1=O`, the Activity in test [3] and in test [2] was 100% each time.

Regarding `CC1=C(CCCC(=O)N[C@H](CO)Cc2ccccc2)C(=O)c2ccccc2C1=O`, the Activity in test [3] and in test [2] was 100% in each case.

For the compound `CC1=C(CCCCCCCCC2CO2)C(=O)c2ccccc2C1=O` (stereo unspecified), in test [1], the “Ratio IC50” value turned out to be 2. Moreover, the Activity in test [2] was 60 - 90%.

For the compound `CCCCCCOC(=O)CCCC1=C(C)C(=O)c2ccccc2C1=O`, in test [1], the “Ratio IC50” value stood at 2. The Activity in test [2] is recorded as less than 30%.

As for `COC(=O)[C@H](Cc1ccccc1)NC(=O)CCCC1=C(C)C(=O)c2ccccc2C1=O`, the Activity in test [3] is given as 90 - 100%.

As for `COc1ccc(CCNC(=O)CCCC2=C(C)C(=O)c3ccccc3C2=O)cc1OC`, the Activity in test [3] and in test [2] was 100% each time.

Take `COc1ccc(CC2=C(C)C(=O)c3ccccc3C2=O)cc1OC`: the “Ratio IC50” value in test [1] is listed as 2. For the same compound, in test [2], the Activity is given as 60 - 90%.

Turning to `COC(=O)[C@@H](NC(=O)CCCC1=C(C)C(=O)c2ccccc2C1=O)c1ccccc1`, the Activity in test [3] is reported as 90 - 100%.

For the compound `COC1=C(OC)C(=O)C(CCCCCCCCCCO)=C(C)C1=O` [IDEBENONE], the Activity in test [4] was -0.637 V; in test [2], 60 - 90%; in test [5], -0.714 V.

For `CC1=C(CCC(=O)O)C(=O)c2ccccc2C1=O`, the “Ratio IC50” value in test [1] turned out to be 2. For the same compound, the outcome in test [3] was Active. Moreover, the Activity in test [2] is given as 60 - 90%.

Consider `CC(=O)CCC1=C(C)C(=O)c2ccccc2C1=O`, for which, in test [1], the “Ratio IC50” value is 2. Further, the result in test [3] and in test [6] was Active. Also, in test [2], the Activity is 60 - 90%.

`CC1=C(CC(C)(O)C(F)(F)F)C(=O)c2ccccc2C1=O` (stereo unspecified): the Activity in test [2] is reported as 60 - 90%.

Consider `CC1=C(CCCC(=O)N[C@@H](Cc2ccccc2)C(=O)O)C(=O)c2ccccc2C1=O`, for which the Activity in test [3] is on record as 90 - 100%; in test [2], 5 - 70%.

On to `CC1=C(CCCC(=O)N[C@@H](Cc2ccc(OC(=O)CCCC3=C(C)C(=O)c4ccccc4C3=O)cc2)C(=O)OC(C)(C)C)C(=O)c2ccccc2C1=O`, for which the Activity in test [3] was 90 - 100%.

Take `CC1=C(CCCc2ccccc2)C(=O)c2ccccc2C1=O`: the “Ratio IC50” value in test [1] is recorded as 2.

Regarding `CC1=C(CCCCCC(=O)O)C(=O)c2ccccc2C1=O`, the result in test [3] was Active. Besides, in test [2], the Activity is listed as 60 - 90%.

As to `CC1=C(CCCC(=O)N[C@@H](CC(C)C)C(=O)OC(C)(C)C)C(=O)c2ccccc2C1=O`, the result in test [3] was inactive. Further, the Activity in test [2] amounted to 90%.

With `CCCCCCCCC1=C(C)C(=O)c2ccccc2C1=O`, the “Ratio IC50” value in test [1] amounted to 2. In addition, the result in test [3] and in test [6] was Active. In test [2], the Activity is 60 - 90%.

Consider `COC(=O)[C@H](NC(=O)CCCC1=C(C)C(=O)c2ccccc2C1=O)c1ccccc1`, for which the Activity in test [3] was 90 - 100%.

Turning to `CCCCCCCCCCC1=C(C)C(=O)c2ccccc2C1=O`, in test [1], the “Ratio IC50” value was 2. Further, the outcome in test [3] and in test [6] was inactive.

Take `CCCCCCOC(=O)CCC1=C(C)C(=O)c2ccccc2C1=O`: in test [1], the “Ratio IC50” value came out at 2. Also, in test [2], the Activity is less than 30%.

Take `CC1=C(CCC(F)(F)F)C(=O)c2ccccc2C1=O`: the Activity in test [2] was 60 - 90%.

Regarding `CC1=C(CCCC(=O)N[C@@H](CC(C)C)C(=O)O)C(=O)c2ccccc2C1=O`, the Activity in test [2] is 5 - 70%.

Take `CC1=C(CCCC(=O)NCCc2ccc(O)cc2)C(=O)c2ccccc2C1=O`: the Activity in test [3] and in test [2] was 100% in each case.

In the case of `CC1=C(CCCC(=O)N2CCC[C@H]2C(=O)OC(C)(C)C)C(=O)c2ccccc2C1=O`, the Activity in test [3] was 90 - 100%.

With `C=CCCC1=C(C)C(=O)c2ccccc2C1=O`, the “Ratio IC50” value in test [1] is given as 2. In addition, the Activity in test [2] was 60 - 90%.

As to `CC1=C(CCCCC(=O)O)C(=O)c2ccccc2C1=O`, the result in test [3] was Active. Also, the Activity in test [2] is reported as 60 - 90%.

For `CC1=C(CC[C@@H](C)[C@H]2CC[C@H]3[C@@H]4CC[C@@H]5C[C@H](O)CC[C@]5(C)[C@H]4C[C@H](O)[C@]23C)C(=O)c2ccccc2C1=O`, the “Ratio IC50” value in test [1] was 2.

On to `CC1=C(CCCC(=O)N[C@@H](Cc2ccccc2)C(=O)OC(C)(C)C)C(=O)c2ccccc2C1=O`, for which the Activity in test [3] is 90 - 100%.

For `CCCCOC(=O)CCC1=C(C)C(=O)c2ccccc2C1=O`, in test [1], the “Ratio IC50” value turned out to be 2. Besides, in test [2], the Activity is less than 30%.

For the compound `CC1=C(CCC(C)O)C(=O)c2ccccc2C1=O` (stereo unspecified), the “Ratio IC50” value in test [1] turned out to be 2. In addition, the outcome in test [3] and in test [6] was Active. Besides, in test [2], the Activity is recorded as 60 - 90%.

With `CCOC(=O)CCCC1=C(C)C(=O)c2ccccc2C1=O`, in test [1], the “Ratio IC50” value was 2. For the same compound, the Activity in test [2] is less than 30%.

`CC1=C(CCCCCCCCCCO)C(=O)c2ccccc2C1=O`: the “Ratio IC50” value in test [1] was determined as 2. Besides, the result in test [3] and in test [6] was Active. The Activity in test [4] is -0.768 V; in test [5] it was -0.845 V.

Take `CCCCCCCC/C=C\CCCCCCCC1=C(C)C(=O)c2ccccc2C1=O`: the “Ratio IC50” value in test [1] is on record as 2.

In the case of `C=CCCCCCCCCC1=C(C)C(=O)c2ccccc2C1=O`, the “Ratio IC50” value in test [1] is reported as 2. Moreover, the Activity in test [2] is listed as 60 - 90%.

Take `CCOC(=O)CCC1=C(C)C(=O)c2ccccc2C1=O`: in test [1], the “Ratio IC50” value is reported as 2. In test [3], the outcome was inactive. The result in test [6] was Active. Further, the Activity in test [2] is recorded as less than 30%.

For the compound `CC1=C(CCCC(=O)NCC(=O)OC(C)(C)C)C(=O)c2ccccc2C1=O`, the Activity in test [3] is on record as 90 - 100%.

With `CCCCCCCC1=C(C)C(=O)c2ccccc2C1=O`, the “Ratio IC50” value in test [1] is listed as 2. In addition, the outcome in test [3] and in test [6] was Active. Also, in test [2], the Activity was 60 - 90%.

In the case of `CC1=C(CCCC(=O)N2CCC[C@H]2C(=O)O)C(=O)c2ccccc2C1=O`, the Activity in test [2] is given as 5 - 70%.

Regarding `CC1=C(CC2CCC(=O)O2)C(=O)c2ccccc2C1=O` (stereo unspecified), in test [1], the “Ratio IC50” value was 2. For the same compound, the Activity in test [2] was 60 - 90%.

Take `CCCCCCC1=C(C)C(=O)c2ccccc2C1=O`: in test [1], the “Ratio IC50” value is 2. The outcome in test [3] and in test [6] was Active. Besides, in test [2], the Activity is 60 - 90%.

With `CCC[C@H](NC(=O)CCCC1=C(C)C(=O)c2ccccc2C1=O)C(=O)OC(C)(C)C`, in test [3], the Activity was 90 - 100%.

For `CC1=C(CCC2CCCC2)C(=O)c2ccccc2C1=O`, in test [1], the “Ratio IC50” value came to 2. Besides, the Activity in test [2] is recorded as 60 - 90%.

`CC1=C(CCCC(=O)N[C@@H](Cc2ccc(O)cc2)C(=O)OC(C)(C)C)C(=O)c2ccccc2C1=O`: in test [3], the outcome was inactive. Further, the Activity in test [2] is 90%.

Turning to `CCCCOC(=O)CCCC1=C(C)C(=O)c2ccccc2C1=O`, the “Ratio IC50” value in test [1] was determined as 2. Besides, the Activity in test [2] was less than 30%.

On to `CC1=C(CCC(C)C)C(=O)c2ccccc2C1=O`, for which the “Ratio IC50” value in test [1] came to 2.
